697 NFkB inh – inhibitors of PMA/ionomycin-induced NF-kB reporter, 697 cells, primary screen, B-cell NF-kB inhibitor project, cell-based, luminescence, uHTS | inhibition, % at 4 µM | hit rate 0.33% among 330,000 | 697 B-cell NF-kB luciferase reporter, 16 h; in the data active means inhibition above about 35%
Jurkat NFkB inh – inhibitors of induced NF-kB luciferase reporter, primary screen, TCR NF-kB activation inhibitor project, cell-based, luminescence, uHTS | inhibition, % at 4 µM | Jurkat, PMA/ionomycin-induced NF-kB luciferase reporter | hit rate 0.53% among 330,000; in the data active means inhibition above about 50%
IMP-1 inhibitor – IMP-1 metallo-beta-lactamase inhibitors, primary screen, biochemical, epi-absorbance readout, Pseudomonas aeruginosa enzyme; metallo-beta-lactamase IMP-1 (Pseudomonas aeruginosa); purified IMP-1, nitrocefin hydrolysis, epi-absorbance fluorescence; inhibition, % at 5.6 µM; AID 1556, 2009; hit rate 0.45% among 290,000;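 active means inhibition above the mean plus 3 SD of all compounds in the same screening run, cut at about 4.5% in these data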
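system = purified recombinant IMP-1 beta-lactamase | amount = 0.2 nM IMP-1, as dispensed | medium = HEPES buffer pH 7.1 with ZnSO4 and Brij 35 | times = 25 °C, 15 min preincubation, 25 min reaction | detection = plate fluorescence quenching by hydrolysis product, ex 480/em 530 nm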
VIM-2 inh – VIM-2 metallo-beta-lactamase inhibitors, primary screen, biochemical, epi-absorbance readout, Pseudomonas aeruginosa enzyme. purified VIM-2, nitrocefin hydrolysis, epi-absorbance fluorescence. inhibition, % at 5.6 µM. hit rate 0.89% among 290,000. AID 1527, 2009;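 active means inhibition above the mean of all tested compounds plus 3 SD, cutoff set per screening run, cut at about 7.5% in these data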;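 further: red hydrolysis product quenches plate fluorescence so inhibitors raise well fluorescence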
aSyn 5UTR inh – MLPCN primary screen, SNCA 5' untranslated region. alpha-synuclein 5'UTR reporter, inhibitor activity. inhibition, % (tested at 7.5 µM). hit rate 0.82% among 300,000. AID 1813, 2009; in the data active means inhibition above about 60%;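 further: H4 neuroglioblastoma cells stably carrying SNCA 5'UTR luciferase fusion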
Mdm2-MdmX inh – inhibitors of human Mdm2-MdmX association, primary screen, cell-based, luminescence, split luciferase, SaOS-2, uHTS; Protein Mdm4 (Homo sapiens) + E3 ubiquitin-protein ligase Mdm2 (Homo sapiens), …; SaOS-2 split-luciferase Mdm2/MdmX complementation; inhibition, % at 8 µM; hit rate 3% among 330,000;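 active means inhibition of at least 50% at 8 µM in the primary screen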
Target sequence (O15151 whole entry, looked up): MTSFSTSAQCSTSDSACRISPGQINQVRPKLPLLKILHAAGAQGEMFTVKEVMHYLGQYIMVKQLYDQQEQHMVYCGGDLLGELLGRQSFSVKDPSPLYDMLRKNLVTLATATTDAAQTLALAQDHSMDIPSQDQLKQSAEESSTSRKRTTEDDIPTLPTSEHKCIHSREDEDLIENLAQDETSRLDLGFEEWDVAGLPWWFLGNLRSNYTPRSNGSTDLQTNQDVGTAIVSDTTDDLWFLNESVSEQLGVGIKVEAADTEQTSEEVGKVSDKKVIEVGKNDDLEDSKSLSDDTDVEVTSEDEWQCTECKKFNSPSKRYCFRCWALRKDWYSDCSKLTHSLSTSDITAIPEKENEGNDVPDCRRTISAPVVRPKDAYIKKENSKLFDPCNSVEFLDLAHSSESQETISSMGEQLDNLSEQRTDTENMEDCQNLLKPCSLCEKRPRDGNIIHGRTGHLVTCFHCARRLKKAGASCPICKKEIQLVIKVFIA
Target sequence (Q00987 whole entry, looked up): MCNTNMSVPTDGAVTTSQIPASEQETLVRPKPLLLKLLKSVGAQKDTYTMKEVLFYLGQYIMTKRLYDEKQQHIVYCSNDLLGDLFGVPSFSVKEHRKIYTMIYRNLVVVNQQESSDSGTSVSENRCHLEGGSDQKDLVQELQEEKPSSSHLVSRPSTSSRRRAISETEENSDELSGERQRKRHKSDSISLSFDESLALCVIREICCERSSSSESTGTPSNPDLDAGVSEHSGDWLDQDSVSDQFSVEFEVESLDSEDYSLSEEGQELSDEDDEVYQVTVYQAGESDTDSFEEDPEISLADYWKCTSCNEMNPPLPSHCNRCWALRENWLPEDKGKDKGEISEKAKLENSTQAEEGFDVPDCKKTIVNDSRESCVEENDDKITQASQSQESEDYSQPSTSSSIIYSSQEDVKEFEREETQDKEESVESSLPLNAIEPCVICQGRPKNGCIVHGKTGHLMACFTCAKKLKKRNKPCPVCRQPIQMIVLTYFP
Mdm2 MdmX conf – Mdm2-MdmX complex disruptors, retested hits, confirmation, luminescence, single concentration | shares compounds with Mdm2-MdmX inh | Mdm2-MdmX binding, luminescent assay | inhibition, % at 8 µM | hit rate 55% among 10,000 | AID 489028, 2010; in the data active means inhibition above about 40%
FLuc counter – full-length luciferase signal inhibition, confirmation, counter-screen for Mdm2/MdmX interaction inhibitor project, cell-based, single concentration, SaOS-2 | shares compounds with Mdm2-MdmX inh | SaOS-2 full-length luciferase counterscreen, luminescence | inhibition, % at 8 µM | hit rate 77% among 6,200 | AID 504607, 2011;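 active means mean inhibition at 8 µM reaching about 37%, which flags the compound as non-specific, limit read from the data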;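 further: p53-null SaOS-2 cells with luciferase driven by a doxycycline-inducible promoter; compound on cells about two nights before reading with doxycycline added after day one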
Hits are given with their value; - = inactive; . = no result shown. This is a sample that favours compounds with a hit; in the whole collection about 4.7% have one here.

SMILES	697 NFkB inh	Jurkat NFkB inh	IMP-1 inhibitor	VIM-2 inh	aSyn 5UTR inh	Mdm2-MdmX inh	Mdm2 MdmX conf	FLuc counter
COc1ccc(CNC(=O)[C@@H]2CC=C[C@@H]3CCN(Cc4ccc(Cl)c(Cl)c4)C(=O)[C@@H]32)cc1	-	-	.	.	-	-	.	.
O=S(=O)(Nc1nc2ccccc2nc1Nc1ccc(N2CCOCC2)cc1)c1cc(Cl)ccc1Cl	-	-	-	-	-	68.4	-	73.2
Cc1ccc2nc(N/N=C\c3ccc([N+](=O)[O-])o3)nc(-c3ccccc3)c2c1	-	-	-	-	-	67	-	.
O=C(Nc1nnc(-c2ccco2)o1)c1ccc(S(=O)(=O)N2CCCC2)cc1	-	-	-	-	-	-	.	.
COc1ccc(NS(=O)(=O)c2ccc(-c3coc(C)n3)cc2)cc1	-	-	-	-	-	-	.	.
Cn1c(/C(C#N)=C(\O)c2ccc([N+](=O)[O-])cc2)nc2ccccc21	-	-	-	-	-	86	-	.
CCCNc1nc2c(c(=O)[nH]c(=O)n2C)n1Cc1cccc(Br)c1	-	-	-	-	-	66	-	.
COc1ccc(CNCc2cn(-c3cccc(F)c3)nc2-c2ccc(C)o2)cc1	-	-	-	-	-	51.7	-	.
O=C(Cn1cnc2sc(-c3ccccc3)cc2c1=O)NCCc1ccccc1	-	-	-	-	-	93	-	98
O=c1cc(Nc2ccc3c(c2)OCO3)[nH]c(=O)n1-c1ccc(Br)cc1	-	-	-	-	-	-	.	.
COc1ccccc1CNC(=O)OCc1nccnc1C(=O)Nc1ccc(Br)cn1	-	-	-	-	-	55	-	.
Cc1ccc(S(=O)(=O)CCC(=O)Nc2nc(-c3cccnc3)cs2)cc1	-	-	-	-	-	58	-	66
CCN1CCN(c2ccc(S(=O)(=O)N3CCCCC3)cc2NC(=O)Cc2ccc(Cl)c(Cl)c2)CC1	-	-	.	.	-	64	-	80
CCOC(=O)C1=C(C)NC(C)=C(C(=O)OC)C1c1cccc(Cl)c1Cl (configuration not stated)	-	-	-	-	-	-	.	.
Cc1cc(SCC(=O)Nc2ccc3[nH]c(=O)[nH]c3c2)nc2ccccc12	-	-	.	.	.	87	-	.
COC(=O)c1cc(OC)c(OC)cc1NC(=O)Nc1cccc(C(C)=O)c1	-	-	-	-	-	-	.	.
Cc1nc2sc(C(c3cccs3)N3CC(C)CC(C)C3)c(O)n2n1 (configuration not stated)	-	-	-	-	-	-	.	.
COc1ccc(-n2ncc3c(N4CCCCC4)ncnc32)cc1	-	-	-	-	101	87	86	73
Cc1ccc(NC(=O)CN(C)C2CCCCC2)cc1Cl	-	-	-	-	-	-	.	.
COc1ccc(CNC(=O)Cn2ncn3c(cc4ccccc43)c2=O)cc1	-	-	-	-	-	67.0	-	.
C/C(CC(C)(C)C1CCCCC1)=N\NC(N)=S	-	-	-	-	-	56	-	.
CN(Cc1ccc(Cl)cc1Cl)C(=O)CNC(=O)c1ccc2c(c1)OCO2	-	-	.	.	-	-	.	.
COc1cccc2cc(CC(=O)c3ccccc3)c(=O)oc12	-	-	-	-	-	-	.	.
Cc1cc(N2CCN(C)CC2)nc2ccc(NC(=S)N3CCN(c4ccc(Cl)cc4)CC3)cc12	-	-	-	-	-	-	.	.
Cc1cnc(C(=O)N(CC(C)C)c2c(N)n(CC(C)C)c(=O)[nH]c2=O)cn1	-	-	.	.	.	-	.	.
SMILES	697 NFkB inh	Jurkat NFkB inh	IMP-1 inhibitor	VIM-2 inh	aSyn 5UTR inh	Mdm2-MdmX inh	Mdm2 MdmX conf	FLuc counter
COc1ccc(OC)c(NC(=O)CSc2nnnn2-c2ccc3c(c2)OCO3)c1	-	-	-	-	-	58	-	.
CC(=O)c1ccc(N2CCN(C(=O)c3cc(-c4ccncc4)nc4ccc(Br)cc34)CC2)cc1	-	-	-	-	-	58	-	105
CC(C)n1cnc2c(Nc3ccc(F)c(Cl)c3)nc(NCCO)nc21	-	-	-	-	-	-	.	.
CCOc1cccc2sc(N(CCN(C)C)C(=O)c3cc4ccccc4cc3OC)nc12	-	-	-	-	-	69	-	.
COc1cccc2c1cc1c(=O)n(CC(=O)NC3CCCCC3)nc(C)n12	-	-	-	-	-	-	.	.
Cc1cc(C)n(C(C)CNS(=O)(=O)c2ccccc2)n1 (configuration not stated)	-	-	-	-	-	-	.	.
Cc1cc2c(cc1C)N(Cc1ccc(Cl)cc1)C1=NCCCN12	-	-	.	.	-	55.9	-	90.1
O=C(COC(=O)c1ccc2c(=O)n3c(nc2c1)CCC3)Nc1ccc(OC(F)F)cc1	-	-	-	-	-	-	.	.
CC1(C)Cc2c(C#N)c(NCCN3CCOCC3)nc(-c3ccco3)c2CO1	-	-	-	-	-	-	.	.
O=C(CS(=O)(=O)c1ccccc1)Nc1nc(-c2ccc(F)cc2)cs1	-	-	-	-	-	-	.	.
O=C(N/N=C/c1ccc(O)c2ncccc12)c1cccc(Br)c1	-	-	-	-	67	87	55	-
CCCC/C(O)=C1\C(=O)CC(C)(C)CC1=Nc1ccccc1OC	-	-	-	-	-	-	.	.
Oc1ccccc1-c1nnc(SCCN2CCOCC2)n1Cc1ccccc1	-	-	-	-	81	69	-	.
CC1CCC(NC(=O)C2CCC(CNS(=O)(=O)c3cccc4cccnc34)CC2)CC1 (configuration not stated)	-	-	-	-	-	-	.	.
CSc1ccc(C2=CC(=O)C[C@H](c3ccc(Cl)cc3)C2)cc1	-	-	.	.	.	-	.	.
O=C(Nc1nc(-c2ccc3c(c2)OCO3)cs1)C1COc2ccccc2O1 (configuration not stated)	-	-	-	-	-	-	.	.
O=C(COc1ccc(-n2cnnn2)cc1)Nc1cc(Cl)cc(Cl)c1	-	-	.	.	.	67	-	.
O=C(CN1C(=O)S/C(=C\c2ccc(Cl)cc2)C1=O)NC1C=CS(=O)(=O)C1 (configuration not stated)	-	-	-	-	-	-	.	.
Cn1c(=N)c(S(=O)(=O)c2ccc(F)cc2)cc2c(=O)n3ccccc3nc21	-	-	-	-	-	-	.	.
NC(=O)c1oc2ccccc2c1NC(=O)c1ccc([N+](=O)[O-])o1	-	-	-	-	100.4	64.9	55.4	-
